Published values of several laboratories.
Each line is one published result; the experiments were not run side by side.
Target: Leukocyte tyrosine kinase receptor (LTK, Homo sapiens, UniProt P29376)

COc1cc2nccc(Oc3ccc(NC(=O)c4c5n(n(-c6ccc(F)cc6)c4=O)CCCC5)cc3)c2cc1OC
inhibition (enzyme activity; inhibitor; 0.1 µM): -10%

Cc1ccc(NC(=O)c2ccc(C)c(C(F)(F)F)c2)cc1C#Cc1nn(C2CCC(O)CC2)c2ncnc(N)c12 (stereo not shown)
remaining signal (cell-free assay; 10 µM): 73%

O=C(Nc1cnn(-c2csc(C(=O)NC3COC3)c2)c1)Nc1c(F)cccc1Cl
remaining activity (enzyme activity; inhibitor; 5 µM): 92.2%

COc1cc2ncnc(Nc3ccc(Oc4ccccc4)cc3C)c2cc1OC
inhibition (enzyme activity; inhibitor; 1 µM): -5%

O=C(O)[C@H]1[C@H](Cn2nnc3ccccc3c2=O)CC[C@@H]1C(=O)c1ccc(OCCC2CCOCC2)cc1
remaining binding (cell-free assay; competition with immobilised ligand; 1 µM): 100%

CCCS(=O)(=O)Nc1ccc(F)c(C(=O)c2c[nH]c3ncc(-c4ccc(Cl)cc4)cc23)c1F
inhibition (enzyme activity; inhibitor; 1 µM): < 10%

COCCOc1nc(-c2ccc(Cl)nc2)nc2c1CN(C(=O)c1ncn3ccccc13)CC2
remaining binding (cell-free assay; competition with immobilised ligand; 0.1 µM): 100%

Nc1ncnc2occ(-c3ccc(NC(=O)Nc4cc(C(F)(F)F)ccc4F)cc3)c12
remaining activity (enzyme activity; inhibitor; 20 µM): 1.6%

Cc1ccc(C(=O)NCc2ccsc2)cc1C#Cc1cn(C(C)C)c2ncnc(N)c12
activity vs control (enzyme activity; inhibitor; 1 µM): 95%

COc1cc(Cl)c(C(=O)N[C@@H](CN[C@H]2CC[C@@H](N)CC2)Cc2ccc(C#N)cc2)cc1-c1ccc(CN[C@H](C)c2ccc(C)cc2)o1
remaining activity (enzyme activity; inhibitor; 1 µM): 94%

O=C(Nc1cnc(Oc2ccc(F)cc2)nc1)N1CCc2ncccc2[C@@H]1c1ccc(F)cc1
remaining binding (cell-free assay; competition with immobilised ligand; 1 µM): 93%

Cc1sc(C(=O)NC2COC2)cc1-n1cc(NC(=O)Nc2c(F)cccc2Cl)cn1
remaining activity (enzyme activity; inhibitor; 10 µM): 114%

Cc1ccc(C(=O)Nc2ccc(CN3CCN(C)CC3)c(C(F)(F)F)c2)cc1C#Cc1cnc2cccnn12
remaining signal (cell-free assay; 23.5 nM): 82%

CC/C(=N\NC(=O)NCc1cccc(O)c1)c1ccc(O)c(C)c1O
inhibition (enzyme activity; inhibitor; 0.1 µM): -1.4%

COc1cc2ncnc(Nc3ccc(Oc4ccccc4)c(C)c3C)c2cc1OC
inhibition (enzyme activity; inhibitor; 1 µM): -2%

Cc1cc(NC(=O)c2cccc3cc(-c4cccc5[nH]nc(N)c45)ccc23)ccc1F
activity vs control (enzyme activity; inhibitor; 0.1 µM): 96%

Cc1cnc(NC2CCOCC2)nc1-n1cnc(C(=O)NC(CN)c2cc(F)cc(Cl)c2)c1 (stereo not shown)
remaining activity (enzyme activity; inhibitor; radiometric; 1 µM): 103%

Cc1noc([C@H]2C[C@@H](c3ccc(C(F)(F)F)cc3)CN(C(=O)N3CCS(=O)(=O)C3)C2)n1
remaining binding (cell-free assay; competition with immobilised ligand; 1 µM): 100%

CC(C)(O)[C@H]1CC[C@H](Nc2ccc3ncc(-c4cccc(C(F)(F)F)c4)n3n2)CC1
remaining activity (enzyme activity; inhibitor; 1 µM): 70.5%
